Experimental data from ChEMBL document CHEMBL1122239, “Synthesis and biological properties of new hexapeptide substrates for vitamin K dependent carboxylase. Evidence for X-Pro cis/trans amide bond interconversions in prothrombin precursor fragment 18-23” (J Med Chem, 1983).

T1: Vitamin K-dependent gamma-carboxylase (Rattus norvegicus) (UniProt O88496)
T1 sequence (whole entry): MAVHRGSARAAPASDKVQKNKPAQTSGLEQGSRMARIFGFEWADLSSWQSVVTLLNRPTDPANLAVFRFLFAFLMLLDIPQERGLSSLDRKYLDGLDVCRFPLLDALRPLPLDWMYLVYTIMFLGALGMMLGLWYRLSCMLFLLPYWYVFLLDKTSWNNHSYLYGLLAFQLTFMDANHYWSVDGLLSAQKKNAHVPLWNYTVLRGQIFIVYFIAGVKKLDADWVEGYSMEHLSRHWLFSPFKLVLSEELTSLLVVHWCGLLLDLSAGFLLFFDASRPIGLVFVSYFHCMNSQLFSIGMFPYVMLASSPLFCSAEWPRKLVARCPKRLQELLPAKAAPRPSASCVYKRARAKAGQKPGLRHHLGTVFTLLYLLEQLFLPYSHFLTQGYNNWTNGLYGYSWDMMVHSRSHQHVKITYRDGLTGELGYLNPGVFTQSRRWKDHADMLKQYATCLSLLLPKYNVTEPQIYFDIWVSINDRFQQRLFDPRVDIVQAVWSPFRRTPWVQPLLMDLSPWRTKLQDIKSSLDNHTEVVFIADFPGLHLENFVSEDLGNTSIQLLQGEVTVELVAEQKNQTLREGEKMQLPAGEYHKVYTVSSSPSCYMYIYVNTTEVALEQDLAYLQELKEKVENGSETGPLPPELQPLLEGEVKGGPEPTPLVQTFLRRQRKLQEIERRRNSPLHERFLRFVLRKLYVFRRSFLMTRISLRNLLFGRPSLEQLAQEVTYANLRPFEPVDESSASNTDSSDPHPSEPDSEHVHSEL


Experiments:
Type in all cases: functional
[1] = biological target: T1, Vitamin K-dependent gamma-carboxylase (Rattus norvegicus); experiment: Compound was evaluated as substrates for vitamin K dependent carboxylase and percent CO2 incorporation was determined at 0.25 mM concentrations
In short: (§1)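 Vitamin K dependent carboxylase, which needs O2, reduced vitamin K and CO2, was given each hexapeptide directly as substrate at 0.25, 1, 4.25 or 5.5 mM. Carboxylation of Glu to Gla was reported as percent CO2 incorporation. The full assay procedure is given only by reference to earlier work.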

[2] = Carboxylation of 0.25 mM Phe-Leu-Glu-Glu-Leu at a concentration of 4.25 mM
In short: (§2)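 Inhibition format: the hexapeptide was added at 1, 4.25 or 5.5 mM to a carboxylase reaction containing 0.25 mM H-Phe-Leu-Glu-Glu-Leu-OH as the reference substrate. Carboxylation of the pentapeptide was reported as a percentage. The detailed assay procedure is given only by reference to earlier work.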

[3] = biological target: T1, Vitamin K-dependent gamma-carboxylase (Rattus norvegicus); experiment: Compound was evaluated as substrates for vitamin K dependent carboxylase and percent CO2 incorporation was determined at 1 mM concentrations; in short: as §1
[4] = biological target: T1, Vitamin K-dependent gamma-carboxylase (Rattus norvegicus); experiment: Compound was evaluated as substrates for vitamin K dependent carboxylase and percent CO2 incorporation was determined at 4.25 mM concentrations; in short: as §1
[5] = Carboxylation of 0.25 mM Phe-Leu-Glu-Glu-Leu at a concentration of 1 mM; in short: as §2
[6] = Carboxylation of 0.25 mM Phe-Leu-Glu-Glu-Leu at a concentration of 5.5 mM; in short: as §2
[7] = biological target: T1, Vitamin K-dependent gamma-carboxylase (Rattus norvegicus); experiment: Compound was evaluated as substrates for vitamin K dependent carboxylase and percent CO2 incorporation was determined at 5.5 mM concentrations; in short: as §1
[8] = substrate: COC(=O)[C@@H]1CSSC[C@@H](NC(C)=O)C(=O)N[C@H](CC(C)C)C(=O)N[C@@H](CCC(=O)O)C(=O)N[C@H](CCC(=O)O)C(=O)N2CCC[C@H]2C(=O)N1; experiment: (§3) Compound was evaluated as substrates for vitamin K dependent carboxylase and percent CO2 incorporation was determined; in short: as §1
[9] = substrate: CC(C)C[C@H]1NC(=O)[C@H](N)CSSC[C@@H](C(=O)O)NC(=O)[C@@H]2CCCN2C(=O)[C@@H](CCC(=O)O)NC(=O)[C@H](CCC(=O)O)NC1=O; experiment: as §3; in short: as §1
[10] = substrate: CC(C)C[C@H](NC(=O)[C@H](CC(N)=O)NC(=O)[C@H]1CSSC[C@H](NC(=O)[C@H](CCC(=O)O)NC(=O)[C@H](CCCN=C(N)N)NC(=O)[C@H](CCC(=O)O)NC(=O)[C@H](CC(C)C)NC(=O)[C@@H](N)CC(N)=O)C(=O)N[C@@H](CC(C)C)C(=O)N[C@H](CCC(=O)O)C(=O)N[C@@H](CCC(=O)O)C(=O)N2CCC[C@@H]2C(=O)N1)C(=O)N[C@@H](CCC(=O)O)C(=O)N[C@@H](CCCN=C(N)N)C(=O)N[C@@H](CCC(=O)O)C(=O)N[C@@H](CS)C(=O)O; experiment: (§4) Compound was evaluated as substrates for vitamin K dependent carboxylase; in short: as §1
[11] = substrate: CC(C)C[C@H](NC(=O)[C@@H](N)CC(N)=O)C(=O)N[C@@H](CCC(=O)O)C(=O)N[C@@H](CCCN=C(N)N)C(=O)N[C@@H](CCC(=O)O)C(=O)N[C@@H](CS)C(=O)O; experiment: as §4; in short: as §1
[12] = substrate: CC(C)C[C@H](NC(=O)[C@H](CCC(=O)O)NC(=O)[C@H](CCC(=O)O)NC(=O)[C@H](CC(C)C)NC(=O)[C@@H](N)Cc1ccccc1)C(=O)O; experiment: as §4; in short: as §1

Molecule | Incorporation [1] | Incorporation [2] | Incorporation [3] | Incorporation [4] | Incorporation [5] | Incorporation [6] | Incorporation [7] | Km [8] | Km [9] | Km [10] | Km [11] | Km [12]
CC(C)C[C@H](NC(=O)[C@H](C)N)C(=O)N[C@@H](CCC(=O)O)C(=O)N[C@@H](CCC(=O)O)C(=O)N1CCC[C@@H]1C(=O)N[C@@H](C)C(=O)O | 14% | 134% | 16% | 24% | 99% |  |  |  |  |  |  | 
COC(=O)[C@@H]1CSSC[C@@H](NC(C)=O)C(=O)N[C@H](CC(C)C)C(=O)N[C@@H](CCC(=O)O)C(=O)N[C@H](CCC(=O)O)C(=O)N2CCC[C@H]2C(=O)N1 | 3.3% |  | 2.4% |  | 51% | 54% | 2.2% |  |  |  |  | 
CC(C)C[C@H]1NC(=O)[C@H](N)CSSC[C@@H](C(=O)O)NC(=O)[C@@H](C)NC(=O)[C@@H](CCC(=O)O)NC(=O)[C@H](CCC(=O)O)NC1=O | 63% | 83% | 60% | 59% | 94% |  |  |  |  |  |  | 
CC(C)C[C@H]1NC(=O)[C@H](N)CSSC[C@@H](C(=O)O)NC(=O)[C@H](C)NC(=O)[C@@H](CCC(=O)O)NC(=O)[C@H](CCC(=O)O)NC1=O | 50% | 85% | 48% | 56% | 103% |  |  |  |  |  |  | 
CC(C)C[C@H]1NC(=O)[C@H](N)CSSC[C@@H](C(=O)O)NC(=O)[C@@H]2CCCN2C(=O)[C@@H](CCC(=O)O)NC(=O)[C@H](CCC(=O)O)NC1=O | 7.5% |  | 7% |  | 98% | 78% | 8.7% |  |  |  |  | 
Vitamin K-dependent gamma-carboxylase (Rattus norvegicus), O88496 (protein) MAVHRGSARAAPASDKVQKNKPAQTSGLEQGSRMARIFGFEWADLSSWQSVVTLLNRPTDPANLAVFRFLFAFLMLLDIPQERGLSSLDRKYLDGLDVCRFPLLDALRPLPLDWMYLVYTIMFLGALGMMLGLWYRLSCMLFLLPYWYVFLLDKTSWNNHSYLYGLLAFQLTFMDANHYWSVDGLLSAQKKNAHVPLWNYTVLRGQIFIVYFIAGVKKLDADWVEGYSMEHLSRHWLFSPFKLVLSEELTSLLVVHWCGLLLDLSAGFLLFFDASRPIGLVFVSYFHCMNSQLFSIGMFPYVMLASSPLFCSAEWPRKLVARCPKRLQELLPAKAAPRPSASCVYKRARAKAGQKPGLRHHLGTVFTLLYLLEQLFLPYSHFLTQGYNNWTNGLYGYSWDMMVHSRSHQHVKITYRDGLTGELGYLNPGVFTQSRRWKDHADMLKQYATCLSLLLPKYNVTEPQIYFDIWVSINDRFQQRLFDPRVDIVQAVWSPFRRTPWVQPLLMDLSPWRTKLQDIKSSLDNHTEVVFIADFPGLHLENFVSEDLGNTSIQLLQGEVTVELVAEQKNQTLREGEKMQLPAGEYHKVYTVSSSPSCYMYIYVNTTEVALEQDLAYLQELKEKVENGSETGPLPPELQPLLEGEVKGGPEPTPLVQTFLRRQRKLQEIERRRNSPLHERFLRFVLRKLYVFRRSFLMTRISLRNLLFGRPSLEQLAQEVTYANLRPFEPVDESSASNTDSSDPHPSEPDSEHVHSEL |  |  |  |  |  |  |  | 8 mM | 8 mM | 0.001 mM | 8 mM | 8 mM
